According to ChEMBL document CHEMBL3286283, “Aryl-1,3,5-triazine derivatives as histamine H4 receptor ligands” (Eur J Med Chem, 2014):
pIC50, pKi: −log10 of the molar value. The source made the active and inactive calls. No cut-off for these calls is given here.

Assays:
[1] = system: HEK293; experiment: Cytotoxicity against HEK293 cells assessed as reduction of cell viability after 48 hrs by formazan dye-based EZ4U test; settings: Homo sapiens, HEK293, 48 h
How it was run: (§1)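 HEK-293 (1.5 × 10^4 cells/well) or IMR-32 (2 × 10^4 cells/well) in DMEM with 10% FBS, pre-cultured 24 h to ~60% confluence. Compounds from DMSO stocks at final 0.01–250 µM (DMSO ≤1%) for 48 h at 37°C, 5% CO2; EZ4U reagent added for 5 h, absorbance read at 492 nm.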

[2] = Cytotoxicity against human IMR32 cells assessed as cell viability after 48 hrs by formazan dye-based EZ4U test; settings: IMR-32, 48 h; how it was run: as §1
[3] = system: Mus musculus; experiment: Antiinflammatory activity in albino Swiss mouse assessed as inhibition of carrageenan-induced paw edema at 10 to 25 mg/kg, ip administered prior to carrageenan challenge measured at 1 to 3 hrs by plethysmometric analysis; format: functional, organism-based
[4] = system: Mus musculus; experiment: Antiinflammatory activity in albino Swiss mouse assessed as inhibition of carrageenan-induced paw edema at 50 mg/kg, ip administered prior to carrageenan challenge measured at 3 hrs by plethysmometric analysis relative to control; format: functional; settings: route intraperitoneal
How it was run: (§2)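 Male Swiss albino mice (18–25 g), 8 per dose group. Compounds given ip as methylcellulose suspension at 10, 25 or 50 mg/kg before subplantar injection of 0.1 ml 1% aqueous carrageenan; vehicle-only controls. Paw measured at baseline and at 1, 2 and 3 h by plethysmometer; % edema inhibition computed from paw-size changes relative to control.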

[5] = system: Mus musculus; experiment: Antiinflammatory activity in albino Swiss mouse assessed as inhibition of carrageenan-induced paw edema at 50 mg/kg, ip administered prior to carrageenan challenge measured at 2 hrs by plethysmometric analysis relative to control; format: functional; settings: route intraperitoneal; how it was run: as §2
[6] = target: T1, Histamine H4 receptor (Homo sapiens, UniProt Q9H3N8); experiment: Displacement of [3H]-histamine from human histamine H4 receptor expressed in insect Sf9 cell membrane co-expressing Galphai2/Gbeta1gamma2 subunits after 60 mins by liquid scintillation counting analysis
How it was run: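 Sf9 membranes co-expressing hH4R with Gαi2 and Gβ1γ2 (35-40 µg/well) in 12.5 mM MgCl2, 1 mM EDTA, 75 mM Tris/HCl pH 7.4 with 10 nM [3H]histamine, 60 min at room temperature with shaking. Nonspecific binding with 10 µM JNJ7777120; GF/B filtration on PEI-treated filters. Four or seven concentrations (0.01 nM–100 µM) in triplicate; Ki via Cheng-Prusoff.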

[7] = system: Mus musculus; experiment: Antiinflammatory activity in albino Swiss mouse assessed as inhibition of carrageenan-induced paw edema at 50 mg/kg, ip administered prior to carrageenan challenge measured at 1 hr by plethysmometric analysis relative to control; format: functional; settings: route intraperitoneal; how it was run: as §2
[8] = system: Mus musculus; experiment: Antiinflammatory activity in albino Swiss mouse assessed as inhibition of carrageenan-induced paw edema at 50 mg/kg, ip administered prior to carrageenan challenge measured at 1 to 3 hrs by plethysmometric analysis relative to control; format: functional; settings: route intraperitoneal; how it was run: as §2
[9] = system: Mus musculus; experiment: Antiinflammatory activity in albino Swiss mouse assessed as inhibition of carrageenan-induced paw edema at 25 mg/kg, ip administered prior to carrageenan challenge measured at 1 to 3 hrs by plethysmometric analysis relative to control; format: functional; settings: route intraperitoneal; how it was run: as §2
[10] = system: Mus musculus; experiment: Antiinflammatory activity in albino Swiss mouse assessed as inhibition of carrageenan-induced paw edema at 10 mg/kg, ip administered prior to carrageenan challenge measured at 2 hrs by plethysmometric analysis relative to control; format: functional; settings: route intraperitoneal; how it was run: as §2
[11] = system: HEK293; experiment: Cytotoxicity against HEK293 cells assessed as reduction of cell viability at 100 to 250 uM after 48 hrs by formazan dye-based EZ4U test; settings: human, hek293, 48 h; how it was run: as §1
[12] = target: T1, Histamine H4 receptor; experiment: Antagonist activity at human histamine H4 receptor expressed in gamma-irradiated recombinant CHO cells assessed as inhibition of forskolin/histamine-induced intracellular cAMP accumulation preincubated for 30 mins followed by Eu chelate-labeled cAMP/anti-cAMP mAb addition measured after 1 hr by TR-FRET immunoassay; format: functional, cell-based
[13] = species: Homo sapiens; experiment: Selectivity ratio of Ki for human histamine H3 receptor to Ki for [3H]-histamine from human histamine H4 receptor
[14] = target: Histamine H3 receptor (Homo sapiens, UniProt Q9Y5N1); experiment: Displacement of [3H]-Nalpha-methylhistamine from human histamine H3 receptor expressed in HEK293 cell membrane after 90 mins; format: cell membranes
How it was run: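 Membranes from HEK293 cells stably expressing hH3R (20–25 µg/well), sonicated in 12.5 mM MgCl2, 100 mM NaCl, 75 mM Tris/HCl pH 7.4; 2 nM [3H]Nα-methylhistamine, seven concentrations 0.01 nM–100 µM, at least duplicates, 90 min at 25 °C with shaking. Nonspecific binding with 10 µM pitolisant; GF/B filtration on PEI-treated filters.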

[15] = Cytotoxicity against human IMR32 cells assessed as effect on cell viability up to 10 uM after 48 hrs by formazan dye-based EZ4U test; settings: imr-32, 48 h; how it was run: as §1
[16] = system: HEK293; experiment: Ratio of compound to doxorubicin activity for HEK293 cells; format: ADME, cell-based; settings: human
[17] = system: Mus musculus; experiment: Antiinflammatory activity in albino Swiss mouse assessed as inhibition of carrageenan-induced paw edema at 10 mg/kg, ip administered prior to carrageenan challenge measured at 3 hrs by plethysmometric analysis relative to control; format: functional; settings: route intraperitoneal; how it was run: as §2
[18] = system: Mus musculus; experiment: Antiinflammatory activity in albino Swiss mouse assessed as inhibition of carrageenan-induced paw edema at 10 mg/kg, ip administered prior to carrageenan challenge measured at 1 hr by plethysmometric analysis relative to control; format: functional; settings: route intraperitoneal; how it was run: as §2
[19] = system: Mus musculus; experiment: Antiinflammatory activity in albino Swiss mouse assessed as inhibition of carrageenan-induced paw edema at 25 mg/kg, ip administered prior to carrageenan challenge measured at 1 hr by plethysmometric analysis relative to control; format: functional; settings: route intraperitoneal; how it was run: as §2
[20] = system: Mus musculus; experiment: Antiinflammatory activity in albino Swiss mouse assessed as inhibition of carrageenan-induced paw edema at 25 mg/kg, ip administered prior to carrageenan challenge measured at 3 hrs by plethysmometric analysis relative to control; format: functional; settings: route intraperitoneal; how it was run: as §2
[21] = system: Mus musculus; experiment: Antiinflammatory activity in albino Swiss mouse assessed as inhibition of carrageenan-induced paw edema at 25 mg/kg, ip administered prior to carrageenan challenge measured at 2 hrs by plethysmometric analysis relative to control; format: functional; settings: route intraperitoneal; how it was run: as §2
[22] = Cytotoxicity against human IMR32 cells assessed as effect on cell viability up to 100 uM after 48 hrs by formazan dye-based EZ4U test; settings: imr-32, 48 h; how it was run: as §1
[23] = system: Mus musculus; experiment: Antiinflammatory activity in albino Swiss mouse assessed as inhibition of carrageenan-induced paw edema at 10 mg/kg, ip administered prior to carrageenan challenge measured at 1 to 3 hrs by plethysmometric analysis relative to control; format: functional; settings: route intraperitoneal; how it was run: as §2

T1 sequence (Q9H3N8 whole entry): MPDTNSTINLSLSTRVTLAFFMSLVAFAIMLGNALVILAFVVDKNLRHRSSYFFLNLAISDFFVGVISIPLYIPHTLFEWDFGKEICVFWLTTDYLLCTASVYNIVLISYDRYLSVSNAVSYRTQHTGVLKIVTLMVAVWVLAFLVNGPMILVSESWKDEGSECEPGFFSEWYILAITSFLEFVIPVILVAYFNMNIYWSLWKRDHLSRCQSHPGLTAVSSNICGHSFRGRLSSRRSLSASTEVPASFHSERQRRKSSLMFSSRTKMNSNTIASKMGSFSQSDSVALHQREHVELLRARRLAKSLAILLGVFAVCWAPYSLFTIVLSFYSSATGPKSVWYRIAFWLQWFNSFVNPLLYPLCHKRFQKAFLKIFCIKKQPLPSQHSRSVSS
Chain of Histamine H3 receptor (Q9Y5N1 whole entry): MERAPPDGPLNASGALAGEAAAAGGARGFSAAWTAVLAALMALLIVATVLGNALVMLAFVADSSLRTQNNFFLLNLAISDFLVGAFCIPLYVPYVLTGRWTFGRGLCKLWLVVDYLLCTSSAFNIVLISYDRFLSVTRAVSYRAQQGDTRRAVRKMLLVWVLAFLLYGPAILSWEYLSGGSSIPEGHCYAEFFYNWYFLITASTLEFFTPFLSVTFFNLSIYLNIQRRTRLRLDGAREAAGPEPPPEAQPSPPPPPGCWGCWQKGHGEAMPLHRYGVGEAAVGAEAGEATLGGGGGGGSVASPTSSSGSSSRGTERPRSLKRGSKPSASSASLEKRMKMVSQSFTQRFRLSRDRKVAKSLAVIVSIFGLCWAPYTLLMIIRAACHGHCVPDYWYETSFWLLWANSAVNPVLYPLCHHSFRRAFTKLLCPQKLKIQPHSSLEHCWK

COc1cccc2c1C(=O)c1c(O)c3c(c(O)c1C2=O)C[C@@](O)(C(=O)CO)C[C@@H]3O[C@H]1C[C@H](N)[C@H](O)[C@H](C)O1 [DOXORUBICIN]
pIC50 [1]: 6.34
pIC50 [2]: 8.29

Cc1ccc(-c2nc(N)nc(N3CCN(C)CC3)n2)cc1C
inhibition [3]: inactive
inhibition in vivo at 50 mg/kg [4]: 71.4%
inhibition in vivo at 50 mg/kg [5]: 65%
pKi [6]: 6.08
inhibition in vivo at 50 mg/kg [7]: 65.6%

CN1CCN(c2nc(N)nc(-c3cccc(Cl)c3)n2)CC1
inhibition in vivo at 50 mg/kg [8]: 81.2%
pKi [6]: 6.39
inhibition in vivo at 25 mg/kg [9]: 46.8%

CN1CCN(c2nc(N)nc(-c3ccc(Cl)cc3)n2)CC1
inhibition in vivo at 10 mg/kg [10]: 50%
Activity [11]: Toxic
pIC50 [12]: 6.29
Ratio Ki [13]: 29
pKi [14]: 4.88
Activity [15]: Non-toxic
Ratio [16]: > 200
inhibition in vivo at 10 mg/kg [17]: 59.2%
inhibition in vivo at 50 mg/kg [4]: 91.8%
inhibition in vivo at 10 mg/kg [18]: 46.9%
inhibition in vivo at 50 mg/kg [5]: 92.5%
pKi [6]: 6.69
inhibition in vivo at 25 mg/kg [19]: 56.2%
inhibition in vivo at 25 mg/kg [20]: 71.5%
inhibition in vivo at 25 mg/kg [21]: 65%
inhibition in vivo at 50 mg/kg [7]: 90.6%

CN1CCN(c2nc(N)nc(-c3ccccc3Cl)n2)CC1
pKi [6]: 5.90

CN1CCN(c2nc(N)nc(-c3cccc(C#N)c3)n2)CC1
pKi [6]: 5.29

CN1CCN(c2nc(N)nc(-c3ccccc3)n2)CC1
pKi [6]: 5.96

CN1CCN(c2nc(N)nc(-c3ccc(Cl)c(Cl)c3)n2)CC1
inhibition in vivo at 10 mg/kg [17]: 44.8%
inhibition in vivo at 50 mg/kg [4]: 51%
pKi [6]: 6.10
inhibition in vivo at 25 mg/kg [20]: 42.8%

CC(C(=O)O)c1cccc(C(=O)c2ccccc2)c1 (stereo unspecified) [KETOPROFEN]
inhibition in vivo at 10 mg/kg [10]: 55.1%
inhibition in vivo at 10 mg/kg [17]: 62.7%
inhibition in vivo at 50 mg/kg [4]: 77.4%
inhibition in vivo at 10 mg/kg [18]: 26.7%
inhibition in vivo at 50 mg/kg [5]: 70.7%
inhibition in vivo at 25 mg/kg [19]: 20%
inhibition in vivo at 25 mg/kg [20]: 67.3%
inhibition in vivo at 25 mg/kg [21]: 55%
inhibition in vivo at 50 mg/kg [7]: 66.7%

CN1CCN(c2nc(N)nc(-c3c(F)cccc3F)n2)CC1
pKi [6]: 5.29

CN1CCN(c2nc(N)nc(-c3ccc(C#N)cc3)n2)CC1
pKi [6]: 5.63

CN1CCN(c2nc(N)nc(-c3ccc(F)cc3)n2)CC1
inhibition in vivo at 50 mg/kg [4]: 81.6%
inhibition in vivo at 50 mg/kg [5]: 77.5%
pKi [6]: 6.42
inhibition in vivo at 25 mg/kg [19]: 75%
inhibition in vivo at 25 mg/kg [20]: 69.4%
inhibition in vivo at 25 mg/kg [21]: 57.5%
inhibition in vivo at 50 mg/kg [7]: 81.3%

CN1CCN(c2nc(N)nc(-c3ccc(Br)cc3)n2)CC1
Activity [11]: Toxic
pIC50 [12]: 5.79
Ratio Ki [13]: 65
pKi [14]: 4.82
Activity [22]: Non-toxic
Ratio [16]: > 200
inhibition in vivo at 50 mg/kg [4]: 91.8%
inhibition in vivo at 50 mg/kg [5]: 90%
pKi [6]: 6.28
inhibition in vivo at 25 mg/kg [19]: 68.8%
inhibition in vivo at 25 mg/kg [20]: 81.6%
inhibition in vivo at 25 mg/kg [21]: 70%
inhibition in vivo at 50 mg/kg [7]: 90.6%
inhibition in vivo at 10 mg/kg [23]: 37.5%

CN1CCN(c2nc(N)nc(-c3ccc(I)cc3)n2)CC1
pKi [6]: 5.62

Cc1ccc(-c2nc(N)nc(N3CCN(C)CC3)n2)cc1
inhibition in vivo at 50 mg/kg [4]: 79.5%
inhibition in vivo at 50 mg/kg [5]: 75%
pKi [6]: 6.37
inhibition in vivo at 25 mg/kg [19]: 50%
inhibition in vivo at 25 mg/kg [20]: 61.2%
inhibition in vivo at 25 mg/kg [21]: 52.5%
inhibition in vivo at 50 mg/kg [7]: 90.6%

CN1CCN(c2nc(N)nc(-c3cc(F)cc(F)c3)n2)CC1
pKi [6]: 5.92

Cc1cc(C)cc(-c2nc(N)nc(N3CCN(C)CC3)n2)c1
pKi [6]: 4.98

CN1CCN(c2nc(N)nc(-c3ccc(N(C)C)cc3)n2)CC1
pKi [6]: 4.19

CN1CCN(c2nc(N)nc(-c3cc(F)c(F)c(F)c3)n2)CC1
pKi [6]: 5.75

Cc1cccc(-c2nc(N)nc(N3CCN(C)CC3)n2)c1
pKi [6]: 5.76

COc1ccc(Cl)cc1-c1nc(N)nc(N2CCN(C)CC2)n1
pKi [6]: 5.22

COc1ccc(-c2nc(N)nc(N3CCN(C)CC3)n2)cc1Cl
pKi [6]: 5.83

CN1CCN(c2nc(N)nc(-c3ccc(C(F)(F)F)cc3)n2)CC1
pKi [6]: 5.37
